Test results: the RNAGym collection of RNA variant scans (doi:10.1126/science.aae0568)
Fewer inactive variants are shown than the library holds.

B1: tRNA (parent)
chain: GUUCCGUUGGCGUAAUGGUAACGCGUCUCCCUCCUAAGGAGAAGACUGCGGGUUCGAGUCCCGUACGGAACG

Variants of: B1
Assay: yeast fitness relative to wild type (ratio to wild type); higher = fitter; tRNA-Arg(CCU), competitive growth, 37 C, YPD
Outline: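 Variants of the tRNA-Arg(CCU) gene, chemically synthesised with a 3% per-site mutation rate at 69 sites, were placed at the native genomic locus in Saccharomyces cerevisiae. The pooled strains were competed in YPD at 37°C for 24 hours in six parallel replicates. Gene amplicons from the start population and from each end population were read by 100-nucleotide paired-end sequencing. Darwinian fitness relative to wild type came from changes in genotype frequencies; genotypes needed ≥ 100 starting reads, and estimates < 0.5 were set to 0.5.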

| Variant | yeast fitness |
| --- | --- |
| A21C G58C C60U C66G | ≤ 0.5 |
| A21C G63A | 0.88 |
| A21C G67U | 0.656 |
| A21C G68C | 0.67 |
| A21C U26A C46U C55U | 0.608 |
| A21C U26C | 0.785 |
| A21C U26C A40G U47C | ≤ 0.5 |
| A21C U26C C34G G44A C46A C55G G58A U59C A69U | 0.625 |
| A21C U26G A43C | ≤ 0.5 |
| A21C U26G C34U A40G G51A | 0.529 |
| A21C U26G U35A A40U | ≤ 0.5 |
| A21C U28A | 0.738 |
| A21C U28A A40U C62G C66G | ≤ 0.5 |
| A21C U28A C31G | ≤ 0.5 |
| A21C U28A C55G A57U G67A | ≤ 0.5 |
| A21C U28A G38A U59C G67A | ≤ 0.5 |
| A21C U28A U32C G68A | ≤ 0.5 |
| A21C U28G C66U | ≤ 0.5 |
| A21C U32A C34A G38A A45U | ≤ 0.5 |
| A21C U32A C34U | ≤ 0.5 |
| A21C U32A C46A | 0.744 |

| Variant | yeast fitness |
| --- | --- |
| A21C U32A C46A U64A A65C | ≤ 0.5 |
| A21C U32C A40G | 0.557 |
| A21C U32C C46G C49G | 0.529 |
| A21C U32C C46U | 0.849 |
| A21C U32C C46U C66U | 0.585 |
| A21C U32C U64A | 0.664 |
| A21C U32G | 0.617 |
| A21C U35A | 0.601 |
| A21C U35A G50C A69C | ≤ 0.5 |
| A21C U35C A65G | 0.583 |
| A21C U47A | 0.85 |
| A21C U47A C60U G67C A69U | 0.574 |
| A21C U53G C62U G68C | ≤ 0.5 |
| A21C U54A | 0.552 |
| A21C U54C | 0.845 |
| A21C U54G C55G | 0.585 |
| A21C U59A | 0.791 |
| A21C U64C | 0.835 |
| A21C U64G A69G | 0.504 |
| A21G | 1 |
| A21G A36G | 0.954 |

| Variant | yeast fitness |
| --- | --- |
| A21G A36G A42U A57G | ≤ 0.5 |
| A21G A36G G38C C62G | ≤ 0.5 |
| A21G A36G G51A A69C | ≤ 0.5 |
| A21G A36G U53A A57U A65U | ≤ 0.5 |
| A21G A36U A45U C49U U64A A70U | ≤ 0.5 |
| A21G A36U C49A | ≤ 0.5 |
| A21G A36U C61U | ≤ 0.5 |
| A21G A37C A65U G68C | ≤ 0.5 |
| A21G A37C G38A A65U G68C | ≤ 0.5 |
| A21G A37G G39C C62U | ≤ 0.5 |
| A21G A40C | 0.88 |
| A21G A40C A42C C66A | ≤ 0.5 |
| A21G A40C A42U C46U C49U G51A A65C | 0.732 |
| A21G A40C A42U C46U C49U G51A A69C | 0.596 |
| A21G A40G | 0.986 |
| A21G A40G A70U | 0.609 |
| A21G A40G C61U | 0.654 |
| A21G A40U | 0.914 |
| A21G A40U G52C C55A C66G | 0.539 |
| A21G A42C | 0.96 |
| A21G A42C A70U | 0.761 |

| Variant | yeast fitness |
| --- | --- |
| A21G A42C C61U | 0.659 |
| A21G A42C C66A | ≤ 0.5 |
| A21G A42C G52A | 0.637 |
| A21G A42C G67A | 0.662 |
| A21G A42G C66G | ≤ 0.5 |
| A21G A42U | 0.839 |
| A21G A42U A57U C62U | ≤ 0.5 |
| A21G A42U C49U G67A | ≤ 0.5 |
| A21G A42U C66U | 0.56 |
| A21G A42U G68C | 0.539 |
| A21G A43C | 0.966 |
| A21G A43C A69U A70C | 0.762 |
| A21G A43C A70U | 0.712 |
| A21G A43C C60G A69U | ≤ 0.5 |
| A21G A43C C60G G68C | ≤ 0.5 |
| A21G A43G | 1.04 |
| A21G A43U C61A | ≤ 0.5 |
| A21G A45C | 0.89 |
| A21G A45C C66U | 0.555 |
| A21G A45C U59C | 0.732 |
| A21G A45G | 0.91 |
